Data from ChEMBL document CHEMBL4152298, “Total synthesis of acylphloroglucinols and their antibacterial activities against clinical isolates of multi-drug resistant (MDR) and methicillin-resistant strains of Staphylococcus aureus” (2018).
≈ marks a conversion by molar mass, not a printed value.

Key:
Type in all cases: functional
Staphylococcus aureus [1] = experiment: Antibacterial activity against methicillin-resistant Staphylococcus aureus EMRSA16 by MTT dye based assay
In short: (§1)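 Strains grown on nutrient agar for 24 h at 37 °C before testing. Compounds dissolved in DMSO, diluted in MHB to 512 mg/L stock. Two-fold serial broth microdilution in MHB, final 128 to 0.25 mg/L in the initial evaluation. Final DMSO 1.56% to 0.0031% v/v. Inoculum 5×10^5 cfu/mL, 37 °C incubation, duplicates. MTT added for 20 min. MIC is the lowest concentration with no colour change.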

Staphylococcus aureus [2] = experiment: Antibacterial activity against Staphylococcus aureus ATCC 25923 by MTT dye based assay; in short: as §1
Staphylococcus aureus [3] = experiment: Antibacterial activity against Staphylococcus aureus RN4220 harboring MsrA macrolide efflux protein by MTT dye based assay; in short: as §1
Staphylococcus aureus [4] = experiment: Antibacterial activity against methicillin-resistant Staphylococcus aureus isolate XU212 harboring TetK tetracycline efflux pump by MTT dye based assay; in short: as §1
Staphylococcus aureus [5] = experiment: Antibacterial activity against Staphylococcus aureus SA1199B over-expressing NorA by MTT dye based assay; in short: as §1
Staphylococcus aureus [6] = experiment: Antibacterial activity against methicillin-resistant Staphylococcus aureus EMRSA15 by MTT dye based assay; in short: as §1

SMILES | MIC (Staphylococcus aureus [1]) [µg/mL] | MIC (Staphylococcus aureus [2]) [µg/mL] | MIC (Staphylococcus aureus [3]) [µg/mL] | MIC (Staphylococcus aureus [4]) [µg/mL] | MIC (Staphylococcus aureus [5]) [µg/mL] | MIC (Staphylococcus aureus [6]) [µg/mL]
CCCCCCCCCCCCOc1cc(O)cc(O)c1C(=O)[C@@H](C)CC | 16 (≈ 42.3 µM) | 128 (≈ 338 µM) | 8 (≈ 21.1 µM) | 64 (≈ 169 µM) | 16 (≈ 42.3 µM) | 16 (≈ 42.3 µM)
CCCCCCCCCC(=O)c1c(O)cc(O)cc1OC/C=C(\C)CCC=C(C)C | 64 (≈ 154 µM) | 512 (≈ 1230 µM) | 256 (≈ 614 µM) | 64 (≈ 154 µM) | 512 (≈ 1230 µM) | 512 (≈ 1230 µM)
CC(=O)c1c(O)cc(O)cc1OC/C=C(\C)CCC=C(C)C | 4 (≈ 13.1 µM) | 16 (≈ 52.6 µM) | 8 (≈ 26.3 µM) | 8 (≈ 26.3 µM) | 8 (≈ 26.3 µM) | 16 (≈ 52.6 µM)
CCCCCCCCCCCCCCCCCC(=O)c1c(O)cc(O)cc1OC/C=C(\C)CCC=C(C)C | > 512 | > 512 | > 512 | > 512 | > 512 | > 512
CC[C@H](C)C(=O)c1c(O)cc(O)cc1OCCC(C)CCCC(C)C (some centres not stated) | 0.25 (≈ 0.713 µM) | 1 (≈ 2.85 µM) | 0.5 (≈ 1.43 µM) | 1 (≈ 2.85 µM) | 0.5 to 1 (≈ 1.43 to 2.85 µM) | 0.5 to 1 (≈ 1.43 to 2.85 µM)
CCCCCCCCCCCCCCCCCCOc1cc(O)cc(O)c1C(=O)[C@@H](C)CC | > 512 | > 512 | > 512 | > 512 | > 512 | > 512
CC[C@H](C)C(=O)c1c(O)cc(O)cc1OC/C=C(\C)CCC=C(C)C [OLYMPICIN A] | 0.5 (≈ 1.44 µM) | 1 (≈ 2.89 µM) | 1 (≈ 2.89 µM) | 0.5 (≈ 1.44 µM) | 1 (≈ 2.89 µM) | 1 (≈ 2.89 µM)
CCCC(=O)c1c(O)cc(O)cc1OC/C=C(\C)CCC=C(C)C | 1 (≈ 3.01 µM) | 2 (≈ 6.02 µM) | 2 (≈ 6.02 µM) | 2 (≈ 6.02 µM) | 2 (≈ 6.02 µM) | 2 (≈ 6.02 µM)
CCn1cc(C(=O)O)c(=O)c2cc(F)c(N3CCNCC3)cc21 [NORFLOXACIN] | 256 (≈ 802 µM) | 0.5 (≈ 1.57 µM) | 0.5 (≈ 1.57 µM) | 8 (≈ 25.1 µM) | 32 (≈ 100 µM) | 0.5 (≈ 1.57 µM)
CC[C@H](C)C(=O)c1c(O)cc(O)cc1OCCC(C)C | 2 to 4 (≈ 7.13 to 14.3 µM) | 2 (≈ 7.13 µM) | 2 (≈ 7.13 µM) | 4 (≈ 14.3 µM) | 2 (≈ 7.13 µM) | 2 to 4 (≈ 7.13 to 14.3 µM)
CCCCC(=O)c1c(O)cc(O)cc1OC/C=C(\C)CCC=C(C)C | 0.5 (≈ 1.44 µM) | 0.5 (≈ 1.44 µM) | 0.5 (≈ 1.44 µM) | 0.5 (≈ 1.44 µM) | 1 (≈ 2.89 µM) | 1 (≈ 2.89 µM)
CC[C@H](C)C(=O)c1c(O)cc(O)cc1OCc1ccccc1 | 4 (≈ 13.3 µM) | 4 (≈ 13.3 µM) | 4 to 8 (≈ 13.3 to 26.6 µM) | 4 (≈ 13.3 µM) | 8 (≈ 26.6 µM) | 8 (≈ 26.6 µM)
CCCCCCCCOc1cc(O)cc(O)c1C(=O)[C@@H](C)CC | 0.25 (≈ 0.775 µM) | 0.25 to 0.5 (≈ 0.775 to 1.55 µM) | 0.5 (≈ 1.55 µM) | 0.5 (≈ 1.55 µM) | 0.25 to 0.5 (≈ 0.775 to 1.55 µM) | 0.5 (≈ 1.55 µM)
CN[C@H](CC(C)C)C(=O)N[C@H]1C(=O)N[C@@H](CC(N)=O)C(=O)N[C@H]2C(=O)N[C@H]3C(=O)N[C@H](C(=O)N[C@H](C(=O)O)c4cc(O)cc(O)c4-c4cc3ccc4O)[C@H](O)c3ccc(c(Cl)c3)Oc3cc2cc(c3O[C@@H]2O[C@H](CO)[C@@H](O)[C@H](O)[C@H]2O[C@H]2C[C@](C)(N)[C@H](O)[C@H](C)O2)Oc2ccc(cc2Cl)[C@H]1O [VANCOMYCIN] | 0.25 (≈ 0.173 µM) | 0.25 (≈ 0.173 µM) | – | – | 0.25 (≈ 0.173 µM) | 0.25 (≈ 0.173 µM)
CC[C@H](C)C(=O)c1c(O)cc(O)cc1OCC=C(C)C | 4 (≈ 14.4 µM) | 8 (≈ 28.7 µM) | 8 (≈ 28.7 µM) | 4 to 8 (≈ 14.4 to 28.7 µM) | 16 (≈ 57.5 µM) | 16 (≈ 57.5 µM)
CC[C@H](C)C(=O)c1c(O)cc(O)cc1OC/C=C(\C)CC/C=C(\C)CCC=C(C)C | > 512 | > 512 | > 512 | > 512 | > 512 | > 512
CCCCCCCCCCOc1cc(O)cc(O)c1C(=O)[C@@H](C)CC | 0.25 (≈ 0.713 µM) | 1 to 2 (≈ 2.85 to 5.71 µM) | 1 (≈ 2.85 µM) | 2 to 4 (≈ 5.71 to 11.4 µM) | 2 (≈ 5.71 µM) | 0.5 to 1 (≈ 1.43 to 2.85 µM)
CCC(=O)c1c(O)cc(O)cc1OC/C=C(\C)CCC=C(C)C | 1 (≈ 3.14 µM) | 2 (≈ 6.28 µM) | 1 (≈ 3.14 µM) | 1 (≈ 3.14 µM) | 2 (≈ 6.28 µM) | 2 (≈ 6.28 µM)
CC(C)=CCC/C(C)=C/COc1cc(O)cc(O)c1C(=O)c1ccccc1 | 0.5 (≈ 1.36 µM) | 1 (≈ 2.73 µM) | 1 (≈ 2.73 µM) | 1 (≈ 2.73 µM) | 1 (≈ 2.73 µM) | 1 (≈ 2.73 µM)
